Measured values published in ChEMBL document CHEMBL2203173 (J Med Chem, 2012).

Columns and labels:
Mus musculus [1] = assay: Toxicity in BALB/c nu/nu mouse xenografted with human DMS53 cells assessed as change in RBC count at 3 mg/kg, iv administered for 5 days a week measured after 21 days; assay type: organism-based, DMS-53; parameters: dose 3 mg/kg, route intravenous; details: in vivo, 504 h
Mus musculus [2] = assay: Toxicity in BALB/c nu/nu mouse xenografted with human DMS53 cells assessed as change in lungs histology at 20 mg/kg, po administered for 3 times a week measured after 20 days; assay type: organism-based, DMS-53; parameters: dose 20 mg/kg, route oral; details: in vivo, 480 h
In short: (§1)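 Nude mice bearing DMS-53 xenografts gavaged 3 times/week for 20 days, vehicle 30% propylene glycol/saline, vehicle controls, n = 6-11 mice/condition. Sacrifice on day 20. Organ weights and hematological indices recorded. Spleen, kidney, liver, heart, lungs and brain examined histologically, hearts stained with Gomori Trichrome for fibrosis.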

Mus musculus [3] = assay: Toxicity in BALB/c nu/nu mouse xenografted with human DMS53 cells assessed as hepatocellular fibrosis at 3 mg/kg, iv administered for 5 days a week measured after 21 days by hematoxylin and eosin staining method; assay type: organism-based, DMS-53; parameters: dose 3 mg/kg, route intravenous; details: in vivo, 504 h
In short: (§2)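 Nude mice with DMS-53 xenografts dosed by tail-vein iv injection in 30% propylene glycol/saline, starting at 100 mm3 tumour volume, 5 days/week for 21 days. Spleen, kidney, liver, heart, lungs and brain were stained with H&E, Perls' (Fe loading) and Gomori Trichrome (fibrosis) by standard methods, and an independent veterinary pathologist examined them.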

Mus musculus [4] = assay: Cardiotoxicity in BALB/c nu/nu mouse xenografted with human DMS53 cells at 3 mg/kg, iv administered for 5 days a week measured after 21 days; assay type: toxicity, organism-based, DMS-53; parameters: dose 3 mg/kg, route intravenous; details: in vivo, 504 h
In short: (§3)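 DMS-53 xenograft nude mice given agents iv by tail vein 5 days/week in 30% propylene glycol/saline for 21 days. At sacrifice, heart sections were stained with Gomori Trichrome to detect fibrosis. Spleen, kidney, liver, heart, lungs and brain were also stained with H&E and Perls' and examined by an independent veterinary pathologist.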

Mus musculus [5] = assay: Toxicity in BALB/c nu/nu mouse xenografted with human DMS53 cells assessed as change in brain histology at 3 mg/kg, iv administered for 5 days a week measured after 21 days by hematoxylin and eosin staining method; assay type: organism-based, DMS-53; parameters: dose 3 mg/kg, route intravenous; details: in vivo, 504 h
In short: (§4)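 DMS-53 xenografts in nude mice; dosing started at 100 mm3 tumor volume. Agents given iv via tail vein, 5 days/week for 21 days, vehicle 30% propylene glycol/saline, vehicle-treated controls. Mice sacrificed day 21. Body and organ weights and hematological indices recorded. Spleen, kidney, liver, heart, lungs and brain were stained with H&E, Perls' and Gomori Trichrome and read by an independent veterinary pathologist.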

Mus musculus [6] = assay: Toxicity in BALB/c nu/nu mouse xenografted with human DMS53 cells assessed as change in lungs histology at 3 mg/kg, iv administered for 5 days a week measured after 21 days by hematoxylin and eosin staining method; assay type: organism-based, DMS-53; parameters: dose 3 mg/kg, route intravenous; details: in vivo, 504 h; in short: as §4
Mus musculus [7] = assay: Toxicity in BALB/c nu/nu mouse xenografted with human DMS53 cells assessed as hepatocellular necrosis at 6 mg/kg, iv administered for 5 days a week measured after 21 days by hematoxylin and eosin staining method; assay type: organism-based, DMS-53; parameters: dose 6 mg/kg, route intravenous; details: in vivo, 504 h; in short: as §2
Mus musculus [8] = assay: Toxicity in BALB/c nu/nu mouse xenografted with human DMS53 cells assessed as change in RBC count at 6 mg/kg, iv administered for 5 days a week measured after 21 days; assay type: organism-based, DMS-53; parameters: dose 6 mg/kg, route intravenous; details: in vivo, 504 h
Mus musculus [9] = assay: Toxicity in BALB/c nu/nu mouse xenografted with human DMS53 cells assessed as hepatocellular fibrosis at 6 mg/kg, iv administered for 5 days a week measured after 21 days by hematoxylin and eosin staining method; assay type: organism-based, DMS-53; parameters: dose 6 mg/kg, route intravenous; details: in vivo, 504 h; in short: as §2
Mus musculus [10] = assay: Toxicity in BALB/c nu/nu mouse xenografted with human DMS53 cells assessed as change in lung weight at 10 mg/kg, po administered for 3 times a week measured after 20 days; assay type: organism-based, DMS-53; parameters: dose 10 mg/kg, route oral; details: in vivo, 480 h; in short: as §1
Mus musculus [11] = assay: Toxicity in BALB/c nu/nu mouse xenografted with human DMS53 cells assessed as change in hemoglobin level at 6 mg/kg, iv administered for 5 days a week measured after 21 days; assay type: organism-based, DMS-53; parameters: dose 6 mg/kg, route intravenous; details: in vivo, 504 h; in short: as §4
Mus musculus [12] = assay: Toxicity in BALB/c nu/nu mouse xenografted with human DMS53 cells assessed as vacuolation at 3 mg/kg, iv administered for 5 days a week measured after 21 days by hematoxylin and eosin staining method; assay type: organism-based, DMS-53; parameters: dose 3 mg/kg, route intravenous; details: in vivo, 504 h; in short: as §2
Mus musculus [13] = assay: Toxicity in BALB/c nu/nu mouse xenografted with human DMS53 cells assessed as change in organ weight at 4 mg/kg, iv administered for 5 days a week measured after 21 days; assay type: organism-based, DMS-53; parameters: dose 4 mg/kg, route intravenous; details: in vivo, 504 h
In short: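 DMS-53 xenograft-bearing nude mice, treatment started at 100 mm3 tumour volume: iv tail-vein dosing in 30% propylene glycol/saline, 5 days/week for 21 days. Organs were weighed at sacrifice and compared with vehicle-control mice.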

Mus musculus [14] = assay: Cardiotoxicity in BALB/c nu/nu mouse xenografted with human DMS53 cells at 4 mg/kg, iv administered for 5 days a week measured after 21 days; assay type: toxicity, organism-based, DMS-53; parameters: dose 4 mg/kg, route intravenous; details: in vivo, 504 h; in short: as §3
Mus musculus [15] = assay: Toxicity in BALB/c nu/nu mouse xenografted with human DMS53 cells assessed as hepatocellular necrosis at 8 mg/kg, iv administered for 5 days a week measured after 21 days by hematoxylin and eosin staining method; assay type: organism-based, DMS-53; parameters: dose 8 mg/kg, route intravenous; details: in vivo, 504 h; in short: as §2
Mus musculus [16] = assay: Toxicity in BALB/c nu/nu mouse xenografted with human DMS53 cells assessed as cardiac fibrosis at 4 mg/kg, iv administered for 5 days a week measured after 21 days by […]; assay type: organism-based, Heart, DMS-53; parameters: dose 4 mg/kg, route intravenous; details: in vivo, 504 h; in short: as §3
Mus musculus [17] = assay: Toxicity in BALB/c nu/nu mouse xenografted with human DMS53 cells assessed as change in lungs histology at 4 mg/kg, iv administered for 5 days a week measured after 21 days by hematoxylin and eosin staining method; assay type: organism-based, DMS-53; parameters: dose 4 mg/kg, route intravenous; details: in vivo, 504 h; in short: as §4
Mus musculus [18] = assay: Toxicity in BALB/c nu/nu mouse xenografted with human DMS53 cells assessed as change in hematopoetic cells in splenic red pulp at 8 mg/kg, iv administered for 5 days a week measured after 21 days by hematoxylin and eosin staining method; assay type: organism-based, DMS-53; parameters: dose 8 mg/kg, route intravenous; details: in vivo, 504 h; in short: as §4
Mus musculus [19] = assay: Toxicity in BALB/c nu/nu mouse xenografted with human DMS53 cells assessed as change in hematopoetic cells in splenic red pulp at 4 mg/kg, iv administered for 5 days a week measured after 21 days by hematoxylin and eosin staining method; assay type: organism-based, DMS-53; parameters: dose 4 mg/kg, route intravenous; details: in vivo, 504 h; in short: as §4
Mus musculus [20] = assay: Toxicity in BALB/c nu/nu mouse xenografted with human DMS53 cells assessed as cardiac fibrosis at 8 mg/kg, iv administered for 5 days a week measured after 21 days by […]; assay type: organism-based, Heart, DMS-53; parameters: dose 8 mg/kg, route intravenous; details: in vivo, 504 h; in short: as §3
Mus musculus [21] = assay: Toxicity in BALB/c nu/nu mouse xenografted with human DMS53 cells assessed as hepatocellular fibrosis at 4 mg/kg, iv administered for 5 days a week measured after 21 days by hematoxylin and eosin staining method; assay type: organism-based, DMS-53; parameters: dose 4 mg/kg, route intravenous; details: in vivo, 504 h; in short: as §2
Mus musculus [22] = assay: Toxicity in BALB/c nu/nu mouse xenografted with human DMS53 cells assessed as change in lung weight at 20 mg/kg, po administered for 3 times a week measured after 20 days; assay type: organism-based, DMS-53; parameters: dose 20 mg/kg, route oral; details: in vivo, 480 h; in short: as §1
Mus musculus [23] = assay: Toxicity in BALB/c nu/nu mouse xenografted with human DMS53 cells assessed as change in reticulocyte count at 4 mg/kg, iv administered for 5 days a week measured after 21 days; assay type: organism-based, DMS-53; parameters: dose 4 mg/kg, route intravenous; details: in vivo, 504 h
In short: (§5)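 Nude mice carrying DMS-53 xenografts (treatment from 100 mm3) received iv tail-vein doses in 30% propylene glycol/saline, 5 days/week for 21 days. Hematological indices (RBC, hemoglobin, hematocrit, reticulocytes, WBC, platelets) were then compared with vehicle controls.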

Mus musculus [24] = assay: Toxicity in BALB/c nu/nu mouse xenografted with human DMS53 cells assessed as change in platelet count at 8 mg/kg, iv administered for 5 days a week measured after 21 days; assay type: organism-based, DMS-53; parameters: dose 8 mg/kg, route intravenous; details: in vivo, 504 h; in short: as §5
Mus musculus [25] = assay: Toxicity in BALB/c nu/nu mouse xenografted with human DMS53 cells assessed as change in body weight at 8 mg/kg, iv administered for 5 days a week measured after 21 days; assay type: organism-based, DMS-53; parameters: dose 8 mg/kg, route intravenous; details: in vivo, 504 h; in short: as §4

CCN(C)C(=S)NN=C(c1ccccn1)c1ccccn1.Cl
Activity (Mus musculus [1]): Non-toxic | Activity (Mus musculus [2]): Non-toxic | Activity (Mus musculus [3]): Non-toxic | Activity (Mus musculus [4]): Non-toxic | Activity (Mus musculus [5]): Non-toxic | Activity (Mus musculus [6]): Non-toxic | Activity (Mus musculus [7]): Non-toxic | Activity (Mus musculus [8]): Non-toxic | Activity (Mus musculus [9]): Non-toxic | Activity (Mus musculus [10]): Toxic | Activity (Mus musculus [11]): Non-toxic | Activity (Mus musculus [12]): Non-toxic

CN(C(=S)NN=C(c1ccccn1)c1ccccn1)C1CCCCC1.Cl
Activity (Mus musculus [13]): Non-toxic | Activity (Mus musculus [14]): Non-toxic | Activity (Mus musculus [2]): Non-toxic | Activity (Mus musculus [15]): Non-toxic | Activity (Mus musculus [16]): Non-toxic | Activity (Mus musculus [17]): Non-toxic | Activity (Mus musculus [18]): Non-toxic | Activity (Mus musculus [19]): Non-toxic | Activity (Mus musculus [20]): Non-toxic | Activity (Mus musculus [21]): Non-toxic | Activity (Mus musculus [22]): Non-toxic | Activity (Mus musculus [23]): Non-toxic | Activity (Mus musculus [24]): Non-toxic | Activity (Mus musculus [25]): Non-toxic
